Test results as given in paper PMC3128789 (Nuclear medicine and biology, 2011).
Read-outs that look alike come from different tables or passages of the source. Values belong to the compound of their own block, whether it stands above or below them.

Columns and labels:
[1] = Urinary excretion of radioactivity; type: in vivo, Sprague-Dawley rats; conditions: by 24 h, 3H radioactivity
Method in brief: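 Rats under isoflurane received 74 kBq (2 μCi) [1-³H]6FDG by tail vein and were handled as in the ¹⁸F study: recovery in a metabolic cage for the later time points. Urine radioactivity was counted directly and expressed as a percentage of injected radioactivity at 1, 6 and 24 h.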

glucose dehydrogenase = conditions: enzyme derived from rat liver; cited from earlier work
hexokinase = conditions: cited from earlier work
[2] = intact rats, without phlorizin (SGLT inhibitor) pre-treatment; cited from earlier work
[3] = type: in vivo, Sprague-Dawley rats; conditions: average of all tissues, 1 h after i.v. injection
[4] = type: in vivo, Sprague-Dawley rats; conditions: liver
Method in brief: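 Rats under 2% isoflurane in oxygen received the tracer by tail vein: about 37 MBq (1 mCi) for the 1 h point and 370 MBq (10 mCi) for 6 h. Tissues were homogenised in 8 mL/g ice-cold ethanol:PBS:water (65:10:25) and spun 15 min at 23,500 × g, 4 °C. The methanol-water extract was dried, taken up in water and run on formate-form AG 1-X8 anion exchange, eluting with water then formic acid. Columns were counted afterwards.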

[5] = by 5 h; cited from earlier work
[6] = type: in vivo, Sprague-Dawley rats; conditions: 1 h biodistribution time
[7] = type: in vivo, Sprague-Dawley rats
[8] = HPLC quantification of neutral radioactivity; type: in vivo, Sprague-Dawley rats

- urinary excretion of radioactivity, percentage of injected radioactivity [1]: less than 8%
Compound: O=C[C@H](O)[C@@H](O)[C@H](O)[C@H](O)CF [6FDG, 6-fluoro-6-deoxy-D-glucose]
- activity of glucose dehydrogenase on substrate (glucose dehydrogenase): same activity
- phosphorylation by hexokinase in vitro (hexokinase; preliminary evaluation): lack of its phosphorylation

- percentage of homogenate 18F radioactivity in the methanol-water layer (extraction) [3]: 95.6 ± 2.6%
- percentage of 18F radioactivity remaining bound to the anion exchange column ([4]; 1 h): 1%
- percentage of 18F radioactivity remaining bound to the anion exchange column ([4]; 6 h): 5%
Compound: O=C[C@H](O)[C@@H](O)[C@H](O)[C@H](O)C[18F] [[^18F]6FDG, [^18F]6-fluoro-6-deoxy-D-glucose]
- urinary excretion of [18F]6FDG [2]: little urinary excretion

Compound: CO[C@@H]([C@H](O)[C@H](O)CO)[C@@H](O)C=O [3OMG, 3-O-methyl-glucose, reference compound]
- urinary excretion [5]: 50%
- phosphorylation by hexokinase in vitro (hexokinase): can be phosphorylated

Compound: C[C@@H](O)[C@@H](O)[C@H](O)[C@@H](O)C=O [6-deoxy-D-glucose]
- activity of glucose dehydrogenase on substrate (glucose dehydrogenase): same activity

Compound: [3H]C1(O)O[C@H](CF)[C@@H](O)[C@H](O)[C@H]1O (stereo partly shown) [[1-^3H]6FDG]
- percentage of 3H radioactivity eluting with water, cation exchange column [6]: ~100%
- blood radioactivity ([7]; 24 h after i.v. injection): negligible
- percentage of 3H radioactivity eluting with water, anion exchange column ([7]; average across tissues, 1 h): 101%
- percentage of 3H radioactivity eluting with water, anion exchange column ([7]; average across tissues, 24 h): 95%
- percentage of 3H radioactivity eluting with water, anion exchange column ([7]; individual tissues, 1 h): ≥ 90%
- percentage of radioactivity eluting as [1-3H]6FDG (HPLC) ([8]; blood, 6 h): > 99%
- percentage of radioactivity eluting as 6FDG (HPLC) ([8]; heart, 1 h (lowest tissue)): 90%
- percentage of radioactivity eluting as [1-3H]6FDS (HPLC) ([8]; heart, 6 h (highest tissue)): 28%
- percentage of radioactivity eluting as 6FDG (HPLC) ([8]; heart, 6 h (lowest tissue)): 69%
- percentage of radioactivity eluting as [1-3H]6FDS (HPLC) ([8]; skeletal muscle, 24 h (highest tissue)): 31%
- percentage of radioactivity eluting as 6FDG (HPLC) ([8]; skeletal muscle, 24 h (lowest tissue)): 65%

Compound: OC[C@H]1OC(O)[C@H](O)[C@@H](O)[C@@H]1O (stereo partly drawn) [D-glucose]
- activity of glucose dehydrogenase on substrate (glucose dehydrogenase): same activity
